Test results reported in PMC4233149 (Clinical cancer research : an official journal of the …, 2014).
“And” between values parts separate entries of the source, which are not always exact repeats. Equal entries are not always repeated. Where two headings read alike, the source gives them in different places.

How the values were obtained:
[1] = tested on: advanced solid tumors; test: Tumor response; assay type: in vivo, human
Method in brief: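 Radiological disease status was assessed by RECIST 1.1 at baseline and every 8 weeks during oral weekly dosing.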

[2] = tested on: pSer473 AKT; test: PD biomarker in platelet-rich plasma; assay type: in vivo, human; conditions: PRP
[3] = Permeability; assay type: physicochemical; conditions: across physiological pH ranges
[4] = read-out: mean Cmax of the no-observed-adverse-effect-level (NOAEL) dose; dogs, preclinical toxicology studies; cited from earlier work
[5] = tested on: pSer473 AKT; test: PD biomarker in paired tumor biopsies; assay type: in vivo, human
Method in brief: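 Paired tumor biopsies were taken before and on treatment (oral QW or 60mg QOD). pSer473 AKT was quantified by MSD electrochemiluminescence assay validated to Good Clinical Practice standards. Levels were expressed as percent of each patient's baseline.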

[6] = tested on: pThr246 PRAS40; test: PD biomarker in platelet-rich plasma; assay type: in vivo, human; conditions: 60mg QOD, PRP
Method in brief: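 Platelet-rich plasma was collected at baseline and at 3, 6, 24 and 48h on oral 60mg QOD dosing. pThr246 PRAS40 was measured by MSD electrochemiluminescence assay validated to Good Clinical Practice standards. Values were expressed as percent of individual baseline, averaged per timepoint, and compared with baseline by paired t-test.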

[7] = Phase I safety and tolerability, alternate day; assay type: in vivo, human; conditions: 60mg QOD
Method in brief: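 Patients took 60mg tablets fasted, QOD in 28-day cycles, in expansion cohorts (CRPC, ovarian, MRI). Safety was checked at baseline, cycle 1 days 1, 2, 7, 15, 21, 27 and 28, weekly in cycle 2, then monthly. Glucose was monitored. Serum C-peptide and whole-blood HbA1c were measured at baseline and monthly. AEs were graded by CTCAE v3.0.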

[8] = Plasma pharmacokinetics, QW schedule; assay type: in vivo, human
Method in brief: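 Plasma was sampled after the first and last weekly oral dose of cycle 1 (90–300mg). Concentrations were analysed non-compartmentally for AUC0-168h, Cmax, C48h […], Tmax and apparent terminal t1/2. Last-day/day-1 ratios were derived for AUC, Cmax and C48h.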

[9] = tested on: pSer9 GSK3β; test: PD biomarker in platelet-rich plasma; assay type: in vivo, human; conditions: PRP; for mean pSer9 GSK3β signal, % of baseline levels: 200mg QW, n=11
[10] = Plasma pharmacokinetics, QOD schedule; assay type: in vivo, human; conditions: 60mg QOD
[11] = tested on: pSer473 AKT; conditions: cited from earlier work

## NC1(c2ccc(-c3nc4ccn5c(=O)[nH]nc5c4cc3-c3ccccc3)cc2)CCC1 [MK-2206]
[1]; 150mg QW, 8 weeks, one patient with ER/PR positive, HER2 negative metastatic breast cancer, PIK3CA exon 20 mutation
  reduction in RECIST measurements of target lesions: 22%
[1]; 150mg QW, breast cancer patient, before disease progression
  total time on treatment: 24 weeks
[1]; 150mg QW, breast cancer patient, from 6853U/ml
  CA15-3 level after treatment: 4399 U/ml
[1]; 150mg QW, same breast cancer patient
  reduction in CA15-3: ~36%
[1]; two patients with CRPC
  duration of RECIST SD (range): 6.5-7.5 months
[2]; 60mg QOD
  overall mean decrease of pSer473 AKT levels: 55.3%
  time of maximum inhibition of pSer473 AKT post-MK-2206: 6 h
[2]; 60mg QOD, 3h, 29 patients
  mean pSer473 AKT signal, % of baseline levels: 36.3%
[2]; 60mg QOD, 6h, 29 patients
  mean pSer473 AKT signal, % of baseline levels: 27.9%
[2]; 60mg QOD, 24h, 29 patients
  mean pSer473 AKT signal, % of baseline levels: 44.0%
[2]; 60mg QOD, 48h, 29 patients
  mean pSer473 AKT signal, % of baseline levels: 70.6%
[2]; 60mg QOD, 48h, one outlier removed (28 patients), p=0.0004
  mean pSer473 AKT levels, % of baseline levels: 60.1%
[2]; 150mg QW, breast cancer patient
  time of maximal suppression of pSer473 AKT and its substrate pSer9 GSK3β: 24 h
[2]; 200mg QW, 24h, n=11
  mean pSer473 AKT signal, % of baseline levels: 19.8%
[2]; 200mg QW, 48h, n=11
  mean pSer473 AKT signal, % of baseline levels: 30.6%
[2]; 200mg QW, 96h, n=11
  mean pSer473 AKT signal, % of baseline levels: 51.7%
[2]; 200mg QW, 168h, n=11
  mean pSer473 AKT signal, % of baseline levels: 97.4%
[2]; QW MTD
  duration of initial suppression of pSer473 AKT phosphorylation signal: at least 96 h
[3]
  permeability: high permeability
[4]
  Cmax: 365 nM
[5]; 60mg QOD, 3 patients
  pSer473 AKT levels, % of baseline levels (range): 45.3-56.2%
[5]; 60mg QOD, 3 patients, p=0.004
  mean pSer473 AKT levels, % of baseline levels: 50.1%
[5]; 200mg QW, 5 patients
  pSer473 AKT signal, % of baseline levels (range): 37.5-60.3%
[5]; 200mg QW, 5 patients, p=0.0003
  pSer473 AKT signal, % of baseline levels: 50.0%
[6]
  time of maximum suppression of pThr246 PRAS40 post-MK-2206: 6 h
[6]; 3h
  mean pThr246 PRAS40 levels, % of baseline levels: 79.8%
[6]; 6h
  mean pThr246 PRAS40 levels, % of baseline levels: 79.7%
[6]; 24h
  mean pThr246 PRAS40 levels, % of baseline levels: 86.9%
[6]; 48h
  mean pThr246 PRAS40 levels, % of baseline levels: 91.4%
[6]; 48h, one outlier removed (28 patients), p=0.0019
  mean pThr246 PRAS40 levels, % of baseline levels: 81.9%
[7]
  C-peptide level increase during first cycle (range): 2.7% to 495.5
  time for DLTs to resolve to baseline levels after drug interruption: 1-2 weeks
[7]; 2 patients with baseline levels ≤6.5%
  end of cycle 1 HbA1c values: 7.3% and 8.3%
[7]; 23/27
  patients with increased C-peptide levels during first cycle: 85.2%
[7]; 25/29
  patients with HbA1c levels of ≤6.5% at baseline and end of cycle 1: 86.2%
[7]; 27/38
  elevated blood glucose levels, patients: 71.1%
[7]; 38 patients
  tolerability: generally well tolerated
[7]; following first cycle, 1/38
  G3 hyperglycemia, patients: 2.6%
[7]; following first cycle, 3/38
  G1-2 hyperglycemia, patients: 7.9%
[8]; 90mg QW
  C48h Last Day / Day1 Ratio (geometric mean): 1.61
[8]; 90mg QW, Day 1
  Tmax, median (min - max): 6.0 (4.0-10.0) h
[8]; 90mg QW, Last Day of cycle 1
  Tmax, median (min - max): 4.0 (4.0-4.0) h
[8]; 90mg to 300mg QW
  dose proportionality of AUC and Cmax: increased in a dose-proportional manner
[8]; 90mg, 135mg, 200mg, 250mg and 300mg QW
  decline of plasma concentrations: declined in a mono-exponential manner
[8]; 90mg-300mg QW, cycle 1
  auto-induction of metabolizing enzymes: no auto-induction of MK-2206 metabolizing enzymes
[8]; 135mg QW
  AUC0-168h Last Day / Day1 Ratio (geometric mean): 1.91
  C48h Last Day / Day1 Ratio (geometric mean): 1.86
  Cmax Last Day / Day1 Ratio (geometric mean): 1.95
[8]; 135mg QW, Day 1
  Tmax, median (min - max): 4.0 (4.0-10.0) h
[8]; 150mg QW, Last Day of cycle 1, N=1
  Tmax: 4.0 h
[8]; 200mg QW
  AUC0-168h Last Day / Day1 Ratio (geometric mean): 1.54
  C48h Last Day / Day1 Ratio (geometric mean): 1.49
  Cmax Last Day / Day1 Ratio (geometric mean): 1.33
[8]; 200mg QW, Day 1
  Tmax, median (min - max): 6.0 (4.0-10.0) h
[8]; 200mg QW, Last Day of cycle 1
  Tmax, median (min - max): 6.0 (4.0-24.0) h
[8]; 250mg QW, Day 1
  Tmax, median (min - max): 6.0 (4.0-6.0) h
[8]; 250mg QW, Last Day of cycle 1, N=1
  Tmax: 4.0 h
[8]; 300mg QW, Day 1
  Tmax, median (min - max): 4.0 (4.0-6.0) h
[8]; QW schedule, inter-patient variability
  percent coefficient of variations (CVs) of AUC and Cmax: 12% to 71
[8]; higher at 200mg QW
  Cmax at 200mg QW compared with 60mg QOD: about 2 fold
[8]; human, plasma, oral, 90 mg
  half-life: 71.6 ± 12.2 h
[8]; human, plasma, oral, 90 mg, C48h Mean ± SD, 90mg QW, Day 1, plasma
  concentration at 48 h: 50.9 ± 38.2 nM
[8]; human, plasma, oral, 90 mg, C48h Mean ± SD, 90mg QW, Last Day of cycle 1, plasma
  concentration at 48 h: 79.3 ± 33.7 nM
[8]; human, plasma, oral, 90 mg, mean C48h, 90mg QW, multiple dose
  concentration at 48 h: 79.3 nM
[8]; human, plasma, oral, 135 mg
  Tmax: 5 h
  half-life: 88.9 ± 26.9 h
[8]; human, plasma, oral, 135 mg, C48h Mean ± SD, 135mg QW, Day 1, plasma
  concentration at 48 h: 90.3 ± 25.1 nM
[8]; human, plasma, oral, 135 mg, mean C48h, 135mg QW, multiple dose
  concentration at 48 h: 158 nM
[8]; human, plasma, oral, 150 mg
  Tmax: 4 to 10 h
  half-life: 64.4 h
[8]; human, plasma, oral, 150 mg, AUC0-168h Mean, 150mg QW, Day 1, plasma, N=2
  AUC(0-t): 20.7 µM·h
[8]; human, plasma, oral, 150 mg, C48h, 150mg QW, Last Day of cycle 1, plasma, N=1
  concentration at 48 h: 185 nM
[8]; human, plasma, oral, 150 mg, C48h Mean, 150mg QW, Day 1, plasma, N=2
  concentration at 48 h: 155 nM
[8]; human, plasma, oral, 150 mg, Cmax Mean, 150mg QW, Day 1, plasma, N=2
  Cmax: 337 nM
[8]; human, plasma, oral, 150 mg, Cmax, 150mg QW, Last Day of cycle 1, plasma, N=1
  Cmax: 346 nM
[8]; human, plasma, oral, 200 mg, C48h Mean ± SD, 200mg QW, Day 1, plasma
  concentration at 48 h: 121 ± 47.4 nM
[8]; human, plasma, oral, 200 mg, mean C48h, 200mg QW, multiple dose
  concentration at 48 h: 187 nM
[8]; human, plasma, oral, 250 mg
  half-life: 53.7 h
[8]; human, plasma, oral, 250 mg, C48h, 250mg QW, Last Day of cycle 1, plasma, N=1
  concentration at 48 h: 74.8 nM
[8]; human, plasma, oral, 250 mg, C48h Mean ± SD, 250mg QW, Day 1, plasma
  concentration at 48 h: 103 ± 19.6 nM
[8]; human, plasma, oral, 250 mg, Cmax, 250mg QW, Last Day of cycle 1, plasma, N=1
  Cmax: 169 nM
[8]; human, plasma, oral, 300 mg, C48h Mean, 300mg QW, Day 1, plasma
  concentration at 48 h: 253 nM
[8]; human, plasma, oral, 300 mg, mean Cmax after the first dose, 300mg QW cohort
  Cmax: 466 nM
[8]; human, plasma, oral, mean Cmax levels after multiple QW dose administration, 90mg to 250mg QW
  Cmax: 153 to 245 nM
[9]; 60mg QOD
  time of maximum suppression of pSer9 GSK3β post-MK-2206: 6 h
[9]; 60mg QOD, 3h
  mean pSer9 GSK3β levels, % of baseline levels: 76.8%
[9]; 60mg QOD, 6h
  mean pSer9 GSK3β levels, % of baseline levels: 67.5%
[9]; 60mg QOD, 24h
  mean pSer9 GSK3β levels, % of baseline levels: 102.9%
[9]; 24h
  mean pSer9 GSK3β signal, % of baseline levels: 65.0%
[9]; 48h
  mean pSer9 GSK3β signal, % of baseline levels: 82.3%
[9]; 96h
  mean pSer9 GSK3β signal, % of baseline levels: 91.4%
[9]; 168h
  mean pSer9 GSK3β signal, % of baseline levels: 117.2%
[10]
  accumulation ratio AUClast day:AUCfirst day: 3.3
[11]; level identified in preclinical models as associated with antitumor activity
  concentration required for 70% inhibition of pSer473 AKT in whole blood: 57 nmol/L
[11]; plasma concentration target
  prespecified PK target for 70% inhibition of pAKT: 56.8 nM
